In ChEMBL document CHEMBL3861962 (Eur J Med Chem, 2016):
One block for each compound: values may come before it.

Legend:
[1] = Drug level in human liver microsomes treated with 4-(1,1,1,3,3,3-Hexafluoro-2-hydroxypropan-2-yl)-N-(6-(2-hydroxyethoxy)-5-(2-methoxyphenoxy)-2,2'-bipyrimidin-4-yl)benzenesulfonamide at 5 uM in presence of NADPH after 30 mins by LC-MS/MS analysis; assay type: ADME; settings: 0.5 h
Summary of the method: (§1)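 Substrate at 5 μM final in 100 mM potassium phosphate, pH 7.4, incubated with human liver microsomes or baculovirus-expressed recombinant CYP3A4, 2D6 or 2C9. Reaction started with 1 mM NADPH and run 0, 15 and 30 min at 37 °C. Stopped with ice-cold acetonitrile containing labetalol internal standard, then centrifuged. Supernatant analysed by LC-MS/MS on a C18 column at 40 °C. Blank was enzyme without substrate.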

Cytochrome P450 3A4 [2] = target: T1, Cytochrome P450 3A4 (Homo sapiens, UniProt P08684); test: Drug level assessed as human recombinant CYP3A4-mediated compound formation treated with 4-(1,1,1,3,3,3-Hexafluoro-2-hydroxypropan-2-yl)-N-(6-(2-hydroxyethoxy)-5-(2-methoxyphenoxy)-2,2'-bipyrimidin-4-yl)benzenesulfonamide at 5 uM in presence of NADPH after 30 mins by LC-MS/MS analysis; assay type: ADME; settings: recombinant enzyme, 0.5 h; summary of the method: as §1
T1 sequence (P08684 whole entry): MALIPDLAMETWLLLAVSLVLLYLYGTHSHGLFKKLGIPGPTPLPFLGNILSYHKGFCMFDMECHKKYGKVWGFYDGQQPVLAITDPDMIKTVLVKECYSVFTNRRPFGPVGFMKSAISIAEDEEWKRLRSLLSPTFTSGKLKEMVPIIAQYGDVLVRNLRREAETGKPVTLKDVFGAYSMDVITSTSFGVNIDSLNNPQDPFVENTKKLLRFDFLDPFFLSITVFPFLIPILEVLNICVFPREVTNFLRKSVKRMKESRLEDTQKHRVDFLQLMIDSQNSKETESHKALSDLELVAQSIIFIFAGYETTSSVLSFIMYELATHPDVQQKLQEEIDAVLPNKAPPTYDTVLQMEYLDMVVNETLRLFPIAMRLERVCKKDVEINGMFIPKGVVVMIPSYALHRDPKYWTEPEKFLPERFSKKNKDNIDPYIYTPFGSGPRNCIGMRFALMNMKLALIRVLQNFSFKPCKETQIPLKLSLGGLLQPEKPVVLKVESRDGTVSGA

[3] = Retention time of the compound; assay type: physicochemical
[4] = Metabolic stability in human liver microsomes assessed as parent compound remaining at 5 uM in presence of NADPH after 30 mins by LC-MS/MS analysis; assay type: ADME; settings: read-out: Stability
Summary of the method: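 Pooled human liver microsomes in 100 mM potassium phosphate, pH 7.4, with test compound at 5 μM final. Reaction started with 1 mM NADPH (final) and run at 37 °C in a shaking water bath for 0, 15 and 30 min. Stopped with an equal volume of ice-cold acetonitrile containing 0.6 μM labetalol as internal standard. Protein was spun out and the supernatant analysed by LC-MS/MS. Blank had no compound.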

Cytochrome P450 3A4 [5] = target: T1, Cytochrome P450 3A4; test: Drug metabolism assessed as human recombinant CYP3A4-mediated metabolite formation by measuring parent compound remaining at 5 uM in presence of NADPH after 30 mins by LC-MS/MS analysis; assay type: ADME; settings: recombinant enzyme, 0.5 h; summary of the method: as §1
Cytochrome P450 2C9 = Cytochrome P450 2C9 (Homo sapiens, UniProt P11712); test: Drug metabolism assessed as human recombinant CYP2C9-mediated metabolite formation by measuring parent compound remaining at 5 uM in presence of NADPH after 30 mins by LC-MS/MS analysis; assay type: ADME; settings: recombinant enzyme, 0.5 h; summary of the method: as §1
Sequence of Cytochrome P450 2C9 (P11712 whole entry): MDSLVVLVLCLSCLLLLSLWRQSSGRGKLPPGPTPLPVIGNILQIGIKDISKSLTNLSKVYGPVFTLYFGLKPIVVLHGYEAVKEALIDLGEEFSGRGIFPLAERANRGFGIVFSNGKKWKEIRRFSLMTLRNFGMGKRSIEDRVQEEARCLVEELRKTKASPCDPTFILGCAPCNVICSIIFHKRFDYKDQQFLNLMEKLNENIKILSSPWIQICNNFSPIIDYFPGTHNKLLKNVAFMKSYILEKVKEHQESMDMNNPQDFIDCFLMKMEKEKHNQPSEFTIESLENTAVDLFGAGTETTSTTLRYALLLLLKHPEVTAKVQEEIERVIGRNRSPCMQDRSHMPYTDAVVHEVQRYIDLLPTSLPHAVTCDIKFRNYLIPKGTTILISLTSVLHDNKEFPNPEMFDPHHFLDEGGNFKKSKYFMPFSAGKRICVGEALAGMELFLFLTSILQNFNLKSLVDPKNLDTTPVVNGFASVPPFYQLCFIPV

[6] = Drug metabolism in human liver microsomes assessed as formation of 4-(1,1,1,3,3,3-hexafluoro-2-hydroxypropan-2-yl)-N-(6-(2-hydroxyethoxy)-5-(2-hydroxyphenoxy)-2,2'-bipyrimidin-4-yl)benzenesulfonamide at 5 uM in presence of NADPH after 30 mins by LC-MS/MS analysis; assay type: ADME; settings: 0.5 h; summary of the method: as §1
Cytochrome P450 3A4 [7] = target: T1, Cytochrome P450 3A4; test: Drug metabolism assessed as human recombinant CYP3A4-mediated formation of 4-(1,1,1,3,3,3-hexafluoro-2-hydroxypropan-2-yl)-N-(6-(2-hydroxyethoxy)-5-(2-hydroxyphenoxy)-2,2'-bipyrimidin-4-yl)benzenesulfonamide at 5 uM in presence of NADPH after 30 mins by LC-MS/MS analysis; assay type: ADME; settings: recombinant enzyme, 0.5 h; summary of the method: as §1
[8] = Drug level in human liver microsomes treated with 4-(1,1,1,3,3,3-Hexafluoro-2-methoxypropan-2-yl)-N-(6-(2-hydroxyethoxy)-5-(2-methoxyphenoxy)-2,2'-bipyrimidin-4-yl)benzenesulfonamide at 5 uM in presence of NADPH after 30 mins by LC-MS/MS analysis; assay type: ADME; settings: 0.5 h; summary of the method: as §1
Cytochrome P450 3A4 [9] = target: T1, Cytochrome P450 3A4; test: Drug level assessed as human recombinant CYP3A4-mediated compound formation treated with 4-(1,1,1,3,3,3-Hexafluoro-2-methoxypropan-2-yl)-N-(6-(2-hydroxyethoxy)-5-(2-methoxyphenoxy)-2,2'-bipyrimidin-4-yl)benzenesulfonamide at 5 uM in presence of NADPH after 30 mins by LC-MS/MS analysis; assay type: ADME; settings: recombinant enzyme, 0.5 h; summary of the method: as §1
Cytochrome P450 2D6 = Cytochrome P450 2D6 (Homo sapiens, UniProt P10635); test: Drug metabolism assessed as human recombinant CYP2D6-mediated metabolite formation by measuring parent compound remaining at 5 uM in presence of NADPH after 30 mins by LC-MS/MS analysis; assay type: ADME; settings: recombinant enzyme, 0.5 h; summary of the method: as §1
Sequence of Cytochrome P450 2D6 (P10635 whole entry): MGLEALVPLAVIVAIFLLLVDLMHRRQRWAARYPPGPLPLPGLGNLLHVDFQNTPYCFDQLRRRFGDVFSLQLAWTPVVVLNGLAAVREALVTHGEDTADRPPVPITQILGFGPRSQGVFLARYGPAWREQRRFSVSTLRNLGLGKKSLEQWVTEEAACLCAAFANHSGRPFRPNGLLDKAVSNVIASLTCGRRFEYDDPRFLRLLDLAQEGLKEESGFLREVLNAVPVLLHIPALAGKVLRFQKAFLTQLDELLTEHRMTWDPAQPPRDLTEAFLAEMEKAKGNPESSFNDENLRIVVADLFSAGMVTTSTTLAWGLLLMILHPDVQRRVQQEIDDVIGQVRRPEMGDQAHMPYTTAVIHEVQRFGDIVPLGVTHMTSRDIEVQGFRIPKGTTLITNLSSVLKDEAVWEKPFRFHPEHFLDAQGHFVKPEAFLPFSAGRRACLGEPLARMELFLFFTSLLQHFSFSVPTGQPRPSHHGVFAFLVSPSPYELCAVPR

[10] = Cytotoxicity against CHOK1 cells assessed as decrease in cell viability after 24 hrs by MTT assay; assay type: toxicity, cell-based, Cricetulus griseus; settings: Chinese hamster, CHO-K1 cells
Summary of the method: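 CHO-k1 cells grown in phenol-red-free DMEM/F-12 with 10% FBS, seeded at 20,000 cells/well and allowed to attach overnight. Exposure was 24 h to 0.1–200 μM, with DMSO as vehicle control. MTT at 1 mg/mL for 3 h at 37 °C, formazan dissolved in DMSO, absorbance read at 570 nm. Data given as % OD of vehicle control; IC50 taken from dose–response curve fits.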

[11] = target: T2, Endothelin-1 receptor (Homo sapiens) (UniProt P25101); test: Agonist activity at ETA receptor in human SKNMC cells assessed as induction of Ca2+ mobilization at 1 nM by fluorimetric method relative to control; assay type: functional, cell-based; settings: SK-N-MC
T2 sequence (whole entry): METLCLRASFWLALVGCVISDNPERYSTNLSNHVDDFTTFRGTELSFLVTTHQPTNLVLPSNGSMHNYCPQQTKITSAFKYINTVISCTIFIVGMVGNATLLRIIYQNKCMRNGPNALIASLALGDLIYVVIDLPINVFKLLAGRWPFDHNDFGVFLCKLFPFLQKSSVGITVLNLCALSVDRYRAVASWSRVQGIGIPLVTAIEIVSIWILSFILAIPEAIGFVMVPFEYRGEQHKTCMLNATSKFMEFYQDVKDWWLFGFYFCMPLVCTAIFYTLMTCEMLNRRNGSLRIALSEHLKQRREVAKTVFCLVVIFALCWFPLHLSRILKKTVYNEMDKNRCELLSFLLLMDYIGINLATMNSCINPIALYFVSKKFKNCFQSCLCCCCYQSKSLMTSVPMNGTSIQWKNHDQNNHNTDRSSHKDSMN
Summary of the method: (§2)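 ETA functional assay run by Cerep in human neuroblastoma SK-N-MC cells at 22 °C with fluorimetric read-out. Test solutions were 1, 10, 100 and 1000 nM. Agonist response is given as % of the control response to 100 nM endothelin-1. For antagonist mode, inhibition is given as % of the control endothelin-1 agonist response, with BQ-123 as reference antagonist.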

[12] = target: T2, Endothelin-1 receptor (Homo sapiens); test: Agonist activity at ETA receptor in human SKNMC cells assessed as induction of Ca2+ mobilization at 10 nM by fluorimetric method relative to control; assay type: functional, cell-based; settings: SK-N-MC; summary of the method: as §2
[13] = target: T2, Endothelin-1 receptor (Homo sapiens); test: Agonist activity at ETA receptor in human SKNMC cells assessed as induction of Ca2+ mobilization at 100 nM by fluorimetric method relative to control; assay type: functional, cell-based; settings: SK-N-MC; summary of the method: as §2
[14] = target: T3, Endothelin receptor type B (Homo sapiens) (UniProt P24530); test: Agonist activity at human recombinant ETB receptor expressed in CHOK1 cells assessed as induction of Ca2+ mobilization at 1 nM by fluorimetric method relative to control; assay type: functional, cell-based; settings: CHO-K1
T3 sequence (whole entry): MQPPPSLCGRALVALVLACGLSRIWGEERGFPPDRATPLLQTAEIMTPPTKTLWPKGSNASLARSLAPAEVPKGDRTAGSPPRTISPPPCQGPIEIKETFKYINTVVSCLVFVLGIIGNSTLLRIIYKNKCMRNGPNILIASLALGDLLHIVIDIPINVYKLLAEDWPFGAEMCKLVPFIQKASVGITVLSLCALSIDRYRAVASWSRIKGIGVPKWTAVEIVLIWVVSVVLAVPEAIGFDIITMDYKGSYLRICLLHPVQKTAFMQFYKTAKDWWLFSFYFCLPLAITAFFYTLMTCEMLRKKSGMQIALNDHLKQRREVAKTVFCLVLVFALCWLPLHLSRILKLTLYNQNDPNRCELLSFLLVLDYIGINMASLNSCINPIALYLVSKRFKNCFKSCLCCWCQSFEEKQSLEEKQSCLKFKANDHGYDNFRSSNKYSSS
Summary of the method: as §2, with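 “ETB” for “ETA”, “recombinant CHO-k1” for “neuroblastoma SK-N-MC”, “BQ-788” for “BQ-123”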

[15] = target: T3, Endothelin receptor type B (Homo sapiens); test: Agonist activity at human recombinant ETB receptor expressed in CHOK1 cells assessed as induction of Ca2+ mobilization at 10 nM by fluorimetric method relative to control; assay type: functional, cell-based; settings: CHO-K1
Summary of the method: as §2, with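 “ETB” for “ETA”, “recombinant CHO-k1” for “neuroblastoma SK-N-MC”, “BQ-788” for “BQ-123”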

[16] = target: T3, Endothelin receptor type B (Homo sapiens); test: Agonist activity at human recombinant ETB receptor expressed in CHOK1 cells assessed as induction of Ca2+ mobilization at 100 nM by fluorimetric method relative to control; assay type: functional, cell-based; settings: CHO-K1
Summary of the method: as §2, with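 “ETB” for “ETA”, “recombinant CHO-k1” for “neuroblastoma SK-N-MC”, “BQ-788” for “BQ-123”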

[17] = target: T2, Endothelin-1 receptor (Homo sapiens); test: Antagonist activity at ETA receptor in human SKNMC cells assessed as inhibition of endothelin-1-mediated Ca2+ mobilization at 1 nM by fluorimetric method relative to control; assay type: functional, cell-based; settings: SK-N-MC; summary of the method: as §2
[18] = target: T2, Endothelin-1 receptor (Homo sapiens); test: Antagonist activity at ETA receptor in human SKNMC cells assessed as inhibition of endothelin-1-mediated Ca2+ mobilization at 10 nM by fluorimetric method relative to control; assay type: functional, cell-based; settings: SK-N-MC; summary of the method: as §2
[19] = target: T2, Endothelin-1 receptor (Homo sapiens); test: Antagonist activity at ETA receptor in human SKNMC cells assessed as inhibition of endothelin-1-mediated Ca2+ mobilization at 100 nM by fluorimetric method relative to control; assay type: functional, cell-based; settings: SK-N-MC; summary of the method: as §2
[20] = target: T3, Endothelin receptor type B (Homo sapiens); test: Antagonist activity at human recombinant ETB expressed in CHOK1 cells assessed as inhibition of endothelin-1-mediated Ca2+ mobilization at 1 nM by fluorimetric method relative to control; assay type: functional, cell-based; settings: CHO-K1
Summary of the method: as §2, with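 “ETB” for “ETA”, “recombinant CHO-k1” for “neuroblastoma SK-N-MC”, “BQ-788” for “BQ-123”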

[21] = target: T3, Endothelin receptor type B (Homo sapiens); test: Antagonist activity at human recombinant ETB expressed in CHOK1 cells assessed as inhibition of endothelin-1-mediated Ca2+ mobilization at 10 nM by fluorimetric method relative to control; assay type: functional, cell-based; settings: CHO-K1
Summary of the method: as §2, with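 “ETB” for “ETA”, “recombinant CHO-k1” for “neuroblastoma SK-N-MC”, “BQ-788” for “BQ-123”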

[22] = target: T3, Endothelin receptor type B (Homo sapiens); test: Antagonist activity at human recombinant ETB expressed in CHOK1 cells assessed as inhibition of endothelin-1-mediated Ca2+ mobilization at 100 nM by fluorimetric method relative to control; assay type: functional, cell-based; settings: CHO-K1
Summary of the method: as §2, with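 “ETB” for “ETA”, “recombinant CHO-k1” for “neuroblastoma SK-N-MC”, “BQ-788” for “BQ-123”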

Cytochrome P450 3A4 [23] = target: T1, Cytochrome P450 3A4; test: Drug level assessed as human recombinant CYP3A4-mediated compound formation treated with bosentan at 5 uM in presence of NADPH after 30 mins by LC-MS/MS analysis; assay type: ADME; settings: recombinant enzyme, 0.5 h; summary of the method: as §1
[24] = Drug level in human liver microsomes treated with bosentan at 5 uM in presence of NADPH after 30 mins by LC-MS/MS analysis; assay type: ADME; settings: 0.5 h; summary of the method: as §1

Drug metabolism [1]: Metabolite_Detected | Drug metabolism (Cytochrome P450 3A4 [2]): Metabolite_Detected | Retention_time [3]: 4.39 min
Compound: O=S(=O)(Nc1nc(-c2ncccn2)nc(OCCO)c1Oc1ccccc1O)c1ccc(C(O)(C(F)(F)F)C(F)(F)F)cc1

remaining at 0.5 h, 5 µM [4]: 90.1% | Stability (Cytochrome P450 3A4 [5]): 72.8% | Stability (Cytochrome P450 2C9): 100% | Drug metabolism [6]: Metabolite_Detected | Drug metabolism (Cytochrome P450 3A4 [7]): Metabolite_Detected | Drug metabolism [8]: Metabolite_Detected | Drug metabolism (Cytochrome P450 3A4 [9]): Metabolite_Detected | Retention_time [3]: 4.72 min | Stability (Cytochrome P450 2D6): > 99% | Activity [11]: 0% | Activity [12]: 0% | Activity [13]: 0% | Activity [14]: -1% | Activity [15]: -1% | Activity [16]: -1% | inhibition [17]: -9% | inhibition [18]: -5% | inhibition [19]: -7% | inhibition [20]: 12% | inhibition [21]: 11% | inhibition [22]: 14%
Compound: COc1ccccc1Oc1c(NS(=O)(=O)c2ccc(C(O)(C(F)(F)F)C(F)(F)F)cc2)nc(-c2ncccn2)nc1OCCO
IC50 at 24 h [10]: > 200 µM

Retention_time [3]: 5.52 min
Compound: CCOc1nc(-c2ncccn2)nc(NS(=O)(=O)c2ccc(C(C)(C)C)cc2)c1Oc1ccccc1O

Drug metabolism (Cytochrome P450 3A4 [23]): Metabolite_Detected | Drug metabolism [24]: Metabolite_Detected | Retention_time [3]: 4.16 min
Compound: CC(C)(CO)c1ccc(S(=O)(=O)Nc2nc(-c3ncccn3)nc(OCCO)c2Oc2ccccc2O)cc1
